Here are results for eleven molecules from PMC5295499 (Bioorganic & medicinal chemistry letters, 2016).

Entries after “also recorded” stand apart in the source; their conditions may differ. A value given as a limit tells only on which side of the number the result lay.

Data set [1] has as its system MDM2-Luc exon-skipping reporter. Description: MDM2-Luc triple exon-skipping luciferase reporter assay. It is filed as cell-based. In short, it runs like this:
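Stable cell line expressing the triple exon-skipping luciferase construct. Exon skipping induced by SF3B1-targeted splicing modulators switches on luciferase, so luminescence is the read-out. The assay was used to screen a library of 830 known drugs and 4359 bioactive compounds.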

The next data set has as its target T1, Flt3 (Homo sapiens, UniProt P36888).
T1 sequence (P36888 27-993): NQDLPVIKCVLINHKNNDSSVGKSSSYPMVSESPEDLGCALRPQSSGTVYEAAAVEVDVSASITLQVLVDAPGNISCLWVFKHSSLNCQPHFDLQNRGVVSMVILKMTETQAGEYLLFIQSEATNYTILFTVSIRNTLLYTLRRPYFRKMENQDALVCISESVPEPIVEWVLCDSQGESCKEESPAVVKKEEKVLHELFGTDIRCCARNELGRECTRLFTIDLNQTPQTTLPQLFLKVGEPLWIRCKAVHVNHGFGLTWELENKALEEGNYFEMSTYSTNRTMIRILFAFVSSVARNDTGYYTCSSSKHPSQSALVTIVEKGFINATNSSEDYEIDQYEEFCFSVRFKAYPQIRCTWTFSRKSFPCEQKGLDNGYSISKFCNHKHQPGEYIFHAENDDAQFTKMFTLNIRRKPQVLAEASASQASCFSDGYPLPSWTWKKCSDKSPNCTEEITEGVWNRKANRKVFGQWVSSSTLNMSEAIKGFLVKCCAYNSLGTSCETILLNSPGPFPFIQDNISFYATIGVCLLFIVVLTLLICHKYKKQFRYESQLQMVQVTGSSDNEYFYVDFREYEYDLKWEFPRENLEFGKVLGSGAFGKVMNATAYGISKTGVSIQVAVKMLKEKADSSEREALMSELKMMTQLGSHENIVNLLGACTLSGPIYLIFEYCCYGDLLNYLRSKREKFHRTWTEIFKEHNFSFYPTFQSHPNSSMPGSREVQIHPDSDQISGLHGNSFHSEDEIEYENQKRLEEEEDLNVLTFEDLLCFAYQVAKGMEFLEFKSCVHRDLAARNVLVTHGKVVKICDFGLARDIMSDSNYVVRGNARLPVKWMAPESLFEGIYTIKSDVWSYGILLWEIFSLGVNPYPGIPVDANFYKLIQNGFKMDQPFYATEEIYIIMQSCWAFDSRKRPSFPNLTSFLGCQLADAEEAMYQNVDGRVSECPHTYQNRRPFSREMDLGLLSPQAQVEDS
Kind of data set: Kinase profiling screen, Flt3. It is filed as biochemical. As to conditions: 1 μM, in duplicate.

The target of a further data set is Src(1-530) (Homo sapiens, UniProt P12931). Kind of data set: Kinase profiling screen, Src. The conditions noted are these: 1 μM, in duplicate. Format: biochemical.
The target of the next data set is CLK2 (Homo sapiens, UniProt P49760). Kind of data set: CLK2 biochemical enzyme inhibition. As to conditions: 20 versus its enantiomer 21.
The next data set addresses Plk1 (Homo sapiens, UniProt P53350). Kind of data set: Kinase profiling screen, Plk1. It is filed as biochemical. The conditions noted are these: 1 μM, in duplicate.
A short description of another data set: Solubility. Format: physicochemical. The conditions noted are these: data not shown.
Another data set has as its target CLK1 (Homo sapiens, UniProt P49759). Kind of data set: CLK1 biochemical enzyme inhibition. As to conditions: screened for CLK1 activity, data not shown.
The target in a further data set is CDK4 (Homo sapiens, UniProt P11802). Description: CDK4 biochemical enzyme inhibition. The conditions noted are these: read-out: CDK4 IC50.
Chain of CDK4 (P11802 whole entry): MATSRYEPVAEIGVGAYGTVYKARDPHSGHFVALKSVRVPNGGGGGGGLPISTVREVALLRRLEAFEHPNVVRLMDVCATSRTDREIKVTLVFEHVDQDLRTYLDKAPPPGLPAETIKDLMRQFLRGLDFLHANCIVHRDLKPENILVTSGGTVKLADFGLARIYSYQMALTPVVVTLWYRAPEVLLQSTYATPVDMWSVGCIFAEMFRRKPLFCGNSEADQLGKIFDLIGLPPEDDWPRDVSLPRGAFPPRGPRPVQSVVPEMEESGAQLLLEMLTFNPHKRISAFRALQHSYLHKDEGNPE
Chain of CDK4 (P30281 whole entry partner): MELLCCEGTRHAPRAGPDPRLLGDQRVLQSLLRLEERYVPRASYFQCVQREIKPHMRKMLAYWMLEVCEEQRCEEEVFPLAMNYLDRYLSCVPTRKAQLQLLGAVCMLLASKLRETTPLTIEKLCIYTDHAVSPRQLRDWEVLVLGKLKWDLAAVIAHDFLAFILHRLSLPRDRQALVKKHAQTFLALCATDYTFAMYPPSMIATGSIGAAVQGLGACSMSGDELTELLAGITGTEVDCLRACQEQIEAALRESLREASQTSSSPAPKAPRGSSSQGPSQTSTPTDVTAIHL

Chain of Src(1-530) (P12931 1-530): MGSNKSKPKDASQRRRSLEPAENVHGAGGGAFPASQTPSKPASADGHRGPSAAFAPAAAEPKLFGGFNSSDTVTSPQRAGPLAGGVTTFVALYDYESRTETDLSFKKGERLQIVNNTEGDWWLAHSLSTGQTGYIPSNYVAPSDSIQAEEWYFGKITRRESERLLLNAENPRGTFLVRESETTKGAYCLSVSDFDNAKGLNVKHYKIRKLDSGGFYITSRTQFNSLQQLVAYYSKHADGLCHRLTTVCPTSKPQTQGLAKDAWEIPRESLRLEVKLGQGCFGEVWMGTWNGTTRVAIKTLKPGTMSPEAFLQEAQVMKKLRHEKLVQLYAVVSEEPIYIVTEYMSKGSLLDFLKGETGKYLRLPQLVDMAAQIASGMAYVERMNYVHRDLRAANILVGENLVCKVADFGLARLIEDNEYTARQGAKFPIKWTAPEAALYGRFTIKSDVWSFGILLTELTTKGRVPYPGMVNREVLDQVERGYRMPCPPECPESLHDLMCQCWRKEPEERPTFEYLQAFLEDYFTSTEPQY
Chain of CLK2 (P49760 whole entry): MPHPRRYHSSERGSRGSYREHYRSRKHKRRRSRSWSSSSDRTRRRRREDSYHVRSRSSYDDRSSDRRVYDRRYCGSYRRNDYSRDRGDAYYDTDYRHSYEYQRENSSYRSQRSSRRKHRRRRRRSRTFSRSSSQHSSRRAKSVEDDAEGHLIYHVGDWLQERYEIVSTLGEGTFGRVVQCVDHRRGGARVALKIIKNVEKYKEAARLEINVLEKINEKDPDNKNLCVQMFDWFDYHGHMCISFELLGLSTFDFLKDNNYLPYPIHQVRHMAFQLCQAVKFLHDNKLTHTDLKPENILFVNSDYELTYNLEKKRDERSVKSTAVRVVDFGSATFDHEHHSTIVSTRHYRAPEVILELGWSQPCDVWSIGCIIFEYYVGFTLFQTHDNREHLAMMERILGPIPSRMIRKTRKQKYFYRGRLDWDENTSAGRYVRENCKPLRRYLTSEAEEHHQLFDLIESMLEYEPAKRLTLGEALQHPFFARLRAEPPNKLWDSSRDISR
Chain of CLK1 (P49759 whole entry): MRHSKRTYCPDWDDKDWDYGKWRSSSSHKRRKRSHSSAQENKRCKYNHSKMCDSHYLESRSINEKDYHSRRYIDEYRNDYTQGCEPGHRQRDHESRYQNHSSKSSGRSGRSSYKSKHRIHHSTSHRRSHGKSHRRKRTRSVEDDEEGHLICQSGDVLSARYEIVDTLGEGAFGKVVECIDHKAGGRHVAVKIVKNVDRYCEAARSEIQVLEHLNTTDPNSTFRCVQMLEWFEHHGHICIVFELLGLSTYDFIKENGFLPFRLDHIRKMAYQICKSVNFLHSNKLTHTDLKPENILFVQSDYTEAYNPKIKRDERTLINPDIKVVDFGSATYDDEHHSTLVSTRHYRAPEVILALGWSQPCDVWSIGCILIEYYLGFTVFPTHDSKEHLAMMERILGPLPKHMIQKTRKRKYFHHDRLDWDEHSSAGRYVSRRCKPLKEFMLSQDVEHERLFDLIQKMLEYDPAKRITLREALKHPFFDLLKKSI
Chain of Plk1 (P53350 whole entry): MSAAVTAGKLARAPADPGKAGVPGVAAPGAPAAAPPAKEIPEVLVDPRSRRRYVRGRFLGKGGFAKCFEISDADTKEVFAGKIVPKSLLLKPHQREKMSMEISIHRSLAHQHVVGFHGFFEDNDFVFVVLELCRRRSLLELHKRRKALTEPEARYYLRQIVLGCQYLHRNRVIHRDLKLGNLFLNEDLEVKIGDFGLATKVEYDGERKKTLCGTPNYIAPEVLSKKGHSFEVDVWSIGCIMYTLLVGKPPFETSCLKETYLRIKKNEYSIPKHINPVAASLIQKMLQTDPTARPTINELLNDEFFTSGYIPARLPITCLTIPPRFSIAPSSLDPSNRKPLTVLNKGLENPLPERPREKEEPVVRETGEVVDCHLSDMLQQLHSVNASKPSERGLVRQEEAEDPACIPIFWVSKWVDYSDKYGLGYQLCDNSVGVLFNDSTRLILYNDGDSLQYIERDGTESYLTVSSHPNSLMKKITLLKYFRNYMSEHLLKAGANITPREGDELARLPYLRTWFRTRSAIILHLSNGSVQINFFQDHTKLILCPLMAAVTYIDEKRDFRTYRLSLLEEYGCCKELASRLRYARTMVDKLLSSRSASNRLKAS

For the molecule `COc1ccc2c(C)nc(Nc3nc(C)c(C)c(O)n3)nc2c1` [Madrasin, reference compound], in data set [1], the “activity in the MDM2-Luc assay at 10 μM” value is listed as “neither compound showed significant activity”. Regarding `CC(C)n1cnc2c(Nc3cccc(Cl)c3)nc(N[C@@H]3CCCC[C@@H]3N)nc21` [Compound 9], the “off-target activity against Flt3” value at Flt3 is “some significant off-target activity”. Moreover, the “off-target activity against Src(1-530)” value on Src(1-530) is “some significant off-target activity”. In addition, the “activity in the MDM2-Luc assay” value in data set [1] is “strong luciferase response”. For `CC(C)n1cnc2c(Nc3cc(N)cc(Cl)c3)nc(N[C@H]3CCCC[C@@H]3N)nc21` [Compound 20], the “potency difference between enantiomers for CLK2” value on CLK2 is recorded as above 10 fold. For `CC(=O)Nc1cc(Cl)cc(Nc2nc(N[C@@H]3CCCC[C@@H]3N)nc3c2ncn3C(C)C)c1` [Compound 15], in data set [1], the “activity in the MDM2-Luc assay” value is on record as “strong MDM2-Luc activity; also recorded: strong luciferase response”. On to `CC(C)n1ccc2c(Nc3cccc(Cl)c3)nc(N[C@H]3CCCC[C@H]3N)nc21` [Compound 11], for which the “activity in the MDM2-Luc assay at 10 μM” value in data set [1] is given as “completely abrogated all activity”. Regarding `COC(=O)c1c(/C(C#N)=C\N)c2ccc(Cl)c(Cl)c2n1C` [KH-CB19, reference compound], in data set [1], the “activity in the MDM2-Luc assay” value is “modest activity; also recorded: barely passes the minimal hit criteria”. `CC(C)n1cnc2c(Nc3cc(N)cc(Cl)c3)nc(N[C@@H]3CCCC[C@@H]3N)nc21` [Compound 14]: the “off-target activity against Flt3” value on Flt3 was “off-target activity”. The “off-target activity against Src(1-530)” value at Src(1-530) is recorded as “off-target activity”. The “off-target activity against Plk1” value on Plk1 was “off-target activity”. Besides, the “activity in the MDM2-Luc assay” value in data set [1] is “strong MDM2-Luc activity; also recorded: strong luciferase response”. Take `CCn1cnc2c(Nc3cccc(Cl)c3)nc(N[C@@H]3CCCC[C@@H]3NC(C)=O)nc21` [Compound 12]: the “activity in the MDM2-Luc assay at 10 μM” value in data set [1] is listed as “completely abrogated all activity”.

`CC(C)n1cnc2c(Nc3cccc(Cl)c3)nc(N[C@H]3CCCC[C@H]3N)nc21` [Compound 10]: the “activity in the MDM2-Luc assay” value in data set [1] was “strong luciferase response”. On to `COCCNc1nc(Nc2cccc(Cl)c2)c2ncn(C(C)C)c2n1` [Compound 13], for which the “solubility” value in the data set “Solubility” is on record as “very poor solubility”. For the same molecule, in data set [1], the “activity in the MDM2-Luc assay” value was “dramatically reduced activity”. Besides, on CLK1, the “activity in the CLK assay” value is listed as “active”. In the case of `CC(=O)Nc1cc(Cl)cc(Nc2nc(N[C@@H]3CCCC[C@@H]3N)nc3c2ncn3C(C)C)c1` [Compound 18], the IC50 on CDK4 came out at 611 nM.

One may read the IC50 as the concentration at which inhibition is half-maximal.
